Active and inactive are the calls of the source. The calls are words filed in the database; no cut-off is given here.
Tests used:
[1] = target: GABA-A receptor; anion channel (Rattus norvegicus) (UniProt O09028+P15431+P18506+P18508+P19969+P20236+P23574+P23576+P28471+P28473+P30191+P62813+P63079+P63138+Q91ZM7+Q9ES14); experiment: Binding constant was determined by displacing potential to [3H]-diazepam binding in cerebral cortex homogenates of rat; format: tissue-based
Outline: (§1)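 Wistar rat cerebral cortex homogenate incubated with compound and 2 nM [3H]diazepam at 0 °C for 60 min. Bound label trapped on glass filters and counted by scintillation. Ki = IC50/(1 + L/Kd).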

Mus musculus [2] = experiment: Effective dose against pentylenetetrazole intoxicity in mice administered orally; format: functional
Mus musculus [3] = experiment: Percent inhibition against tetrabenazine induced ptosis in mice administered orally at 100 mg/kg; format: functional; conditions: route oral
Outline: (§2)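 Male DS mice, 20-27 g, groups of five. Compound given po or sc in saline or gum arabic at 0.1 mL/10 g. Tetrabenazine 50 mg/kg sc given 1, 4 or 24 h later. Ptosis scored 1-4 at 1 h after TBZ, with ridit transformation. Dose for 50% prevention by regression.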

Mus musculus [4] = experiment: Effective dose against pentylenetetrazole intoxicity in mice administered through subcutaneous route; format: functional; conditions: sc
Mus musculus [5] = experiment: Effective dose against tetrabenazine induced ptosis in mice administered orally; format: functional; outline: as §2
Rattus norvegicus [6] = experiment: Effective dose was evaluated by their anticonflict effect in rats when administered through oral route; format: functional
Outline: (§3)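 Wistar rats in groups of 5-8, Geller-Seifter conflict procedure. Rats trained to lever-press for food on a variable-interval 60-s schedule. Oral dosing. A dose counted positive when shocks exceeded 12 or shock ratio exceeded 4 over four consecutive tone periods. ED50 with 95% limits by probit.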

Rattus norvegicus [7] = organism: Rattus norvegicus; experiment: Inhibitory activity against uptake of [3H]norepinephrine into rat brain synaptosomes.; format: functional
Outline: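 P2 synaptosomes from male Wistar rat cerebral cortex incubated with [3H]norepinephrine at 37 °C for 20 min, with compound at 5-6 concentrations. Stopped by Krebs-Henseleit dilution and glass-fibre filtration, then scintillation counting. IC50 taken as the concentration giving 50% uptake inhibition.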

Mus musculus [8] = experiment: Effective dose against tetrabenazine induced ptosis in mice administered subcutaneously; format: functional; conditions: sc; outline: as §2
Mus musculus [9] = experiment: Percent inhibition against tetrabenazine induced ptosis in mice administered orally at 50 mg/kg; format: functional; conditions: route oral; outline: as §2
Mus musculus [10] = experiment: Effective dose against pentylenetetrazole intoxicity in mice administered through subcutaneous route; NE = no effect at 10 mg/kg; format: functional, organism-based; set-up: dose 10 mg/kg
[11] = Acute toxicity was measured in mice after peroral administration; format: organism-based; conditions: mouse, in vivo, po
Outline: (§4)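 Male DS mice, 20-26 g, given compound orally; mortality checked the day after treatment in groups of 10. LD50 by probit method, or by up-and-down method of Brownlee et al. (n = 5) where estimated.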

Mus musculus [12] = experiment: Effective dose against pentylenetetrazole intoxicity in mice administered through subcutaneous route;NE = no effect at 20 mg/kg; format: functional, organism-based; set-up: dose 20 mg/kg
Mus musculus [13] = experiment: Effective dose against tetrabenazine induced ptosis in mice administered subcutaneously; NE= no effect at 50 mg/kg; format: functional, organism-based; set-up: dose 50 mg/kg; outline: as §2
Mus musculus [14] = experiment: Effective dose against pentylenetetrazole intoxicity in mice administered orally; NE = no effect at dose 50 mg/kg; format: functional, organism-based; set-up: dose 50 mg/kg
[15] = Acute toxicity was measured in mice after peroral administration (1293-1506); format: organism-based; conditions: mouse, in vivo, po; outline: as §4
Mus musculus [16] = experiment: Effective dose against pentylenetetrazole intoxicity in mice administered orally;NE = no effect at 50 mg/kg; format: functional, organism-based; set-up: dose 50 mg/kg
Mus musculus [17] = experiment: Percent inhibition against tetrabenazine induced ptosis in mice administered subcutaneously 50 mg/kg; format: functional; conditions: sc, route subcutaneous; outline: as §2
[18] = Acute toxicity was measured in mice after peroral administration (805-1213); format: organism-based; conditions: mouse, in vivo, po; outline: as §4
Rattus norvegicus [19] = experiment: Percent inhibition was evaluated by their anticonflict effect in rats when administered through oral route at 32 mg/kg; format: functional; outline: as §3
Rattus norvegicus [20] = experiment: Effective dose against anticonflict effect in rats when administered through oral route; format: functional; outline: as §3
Rattus norvegicus [21] = organism: Rattus norvegicus; experiment: Displacement of [3H]diazepam binding in rat cerebral cortex homogenates (Experiment 1); format: tissue-based; outline: as §1
Rattus norvegicus [22] = organism: Rattus norvegicus; experiment: Displacement of [3H]diazepam binding to rat cerebral cortex homogenates (Experiment 2); format: tissue-based; outline: as §1
Mus musculus [23] = experiment: Effective dose against pentylenetetrazole intoxicity in mice administered through subcutaneous route; NE= no effect at 10 mg/kg; format: functional, organism-based; set-up: dose 10 mg/kg
Mus musculus [24] = experiment: Effective dose against pentylenetetrazole intoxicity in mice administered orally; NE= no effect at 50 mg/kg; format: functional, organism-based; set-up: dose 50 mg/kg
Mus musculus [25] = experiment: Percent Inhibition against pentylenetetrazole intoxicity in mice administered orally at 50 mg/kg; format: functional; conditions: route oral
Mus musculus [26] = experiment: Percent inhibition against tetrabenazine induced ptosis in mice administered subcutaneously at 50 mg/kg; format: functional; conditions: sc, route subcutaneous; outline: as §2
Mus musculus [27] = experiment: Effective dose against pentylenetetrazole intoxicity in mice administered through subcutaneous route;NE = no effect at 10 mg/kg; format: functional, organism-based; set-up: dose 10 mg/kg
[28] = Mus musculus, po, read-out: ED50

SMILES	K2 [1] [µM]	ED50 (Mus musculus [2]; [28]) [mg/kg]	ED50 (Mus musculus [5]; [28]) [mg/kg]	ED50 (Mus musculus [8]) [mg/kg]	other results
CN1CCC(N2C(=O)CN=C(c3ccccc3Cl)c3cc(Cl)ccc32)C1 (stereo not drawn)	0.05	5.78	–	–	inhibition in vivo at 100 mg/kg (Mus musculus [3]): 61%
CN1CCC(N2C(=O)CN=C(c3ccccc3F)c3cc(F)ccc32)CC1	–	–	1.62	0.27	ED50 (Mus musculus [4]): 26.9 mg/kg; ED50 (Rattus norvegicus [6]): 11.4 mg/kg; IC50 (Rattus norvegicus [7]): 53700 nM
O=C1CN=C(c2ccccc2Cl)c2cc(Cl)ccc2N1C1CCNC1 (stereo not drawn)	0.027	9.63	–	12.6	inhibition in vivo at 50 mg/kg (Mus musculus [9]): 34%
Cc1ccc2c(c1)C(c1ccccc1F)=NCC(=O)N2C1CCN(C)CC1	0.26	–	–	0.84	ED50 (Mus musculus [10]): inactive
CNC1=Nc2ccc(Cl)cc2C(c2ccccc2)=[N+]([O-])C1 [CHLORDIAZEPOXIDE]	–	–	2.7	–	LD50 [11]: 877 mg/kg
CN1CCC(N2C(=O)CN=C(c3ccccc3F)c3ccc(C(F)(F)F)cc32)CC1	17	–	–	–	ED50 (Mus musculus [12]): inactive; ED50 (Mus musculus [13]): inactive
CN1CCC(N2C(=O)CN=C(c3ccccc3F)c3cc(Cl)ccc32)CC1	–	2.7	2.13	1.3	ED50 (Mus musculus [4]): 0.71 mg/kg; ED50 (Mus musculus [2]): 5.28 mg/kg; ED50 (Mus musculus [5]): 1.12 mg/kg; ED50 (Rattus norvegicus [6]): 3.67 mg/kg
O=C1CN=C(c2ccccc2)c2cc(Cl)ccc2N1C1CCNCC1	0.35	36.5	0.48	0.172	ED50 (Mus musculus [14]): inactive; ED50 (Mus musculus [10]): inactive; ED50 (Mus musculus [5]): 0.48 mg/kg; LD50 [15]: 1390 mg/kg; ED50 (Rattus norvegicus [6]): 11.8 mg/kg; IC50 (Rattus norvegicus [7]): 172 nM
CN1CCC(N2C(=O)CN=C(c3ccccc3F)c3cc(Cl)c(Cl)cc32)CC1	0.8	–	–	–	ED50 (Mus musculus [16]): inactive; ED50 (Mus musculus [10]): inactive; inhibition in vivo at 50 mg/kg (Mus musculus [17]): 64%
O=C1CN=C(c2ccccc2Cl)c2cc(Cl)ccc2N1C1CCNCC1	0.017	12.9	9.59	9.94	IC50 (Rattus norvegicus [7]): 562 nM
O=C1CN=C(c2ccccc2F)c2cc(F)ccc2N1C1CCNCC1	0.15	32.1	0.38	–	ED50 (Mus musculus [2]): 27.55 mg/kg; LD50 [18]: 939 mg/kg; IC50 (Rattus norvegicus [7]): 79 nM; inhibition in vivo at 32 mg/kg (Rattus norvegicus [19]): 50%
O=C1CN=C(c2ccccc2F)c2cc(Br)ccc2N1C1CCNCC1	0.033	2.7	5.37	–	IC50 (Rattus norvegicus [7]): 288 nM; ED50 (Rattus norvegicus [20]): 4.54 mg/kg
CN1CCC(N2C(=O)CN=C(c3ccccc3F)c3cccc(Cl)c32)CC1	4.7	–	–	2.66	ED50 (Mus musculus [10]): inactive
CN1CCC(N2C(=O)CN=C(c3ccccc3Cl)c3cc(F)ccc32)CC1	0.014	5.2	59.3	–	–
CN1CCC(N2C(=O)CN=C(c3ccccc3F)c3cc([N+](=O)[O-])ccc32)CC1	–	–	–	17.7	K2 (Rattus norvegicus [21]): 8.3 µM; K2 (Rattus norvegicus [22]): 24 µM; ED50 (Mus musculus [23]): inactive
CN1CCC(N2C(=O)CN=C(c3ccccc3F)c3ccc(F)cc32)CC1	0.44	–	–	0.94	ED50 (Mus musculus [23]): inactive; ED50 (Mus musculus [24]): inactive
O=C1C(O)N=C(c2ccccc2F)c2cc(Cl)ccc2N1C1CCNCC1 (stereo not drawn)	0.14	12.5	6.51	–	ED50 (Rattus norvegicus [6]): 8.8 mg/kg
COc1ccc2c(c1)C(c1ccccc1F)=NCC(=O)N2C1CCN(C)CC1	1.26	–	–	1.24	ED50 (Mus musculus [10]): inactive
CN1CCC(N2C(=O)CN=C(c3ccccc3F)c3ccccc32)CC1	0.2	–	–	0.21	inhibition in vivo at 50 mg/kg (Mus musculus [25]): 37.5%
CN1CCC(N2C(=O)CN=C(c3ccc(F)cc3)c3ccccc32)CC1	68	–	–	–	ED50 (Mus musculus [10]): inactive; inhibition in vivo at 50 mg/kg (Mus musculus [26]): 53%
CN1CCC(N2C(=O)CN=C(c3cccc(Cl)c3)c3cc(Cl)ccc32)CC1	23	–	–	19.3	ED50 (Mus musculus [27]): inactive

— ChEMBL document CHEMBL1123005, “1-Azacycloalkyl-1,4-benzodiazepin-2-ones with antianxiety-antidepressant actions” (J Med Chem, 1985)
